pIC50: −log10 of the molar value. Active and inactive are the calls of the source. The calls are words filed in the database; no cut-off is given here.
Legend:
[1] = system: CYP11B1; assay: Upregulation of CYP11B1 gene expression in human NCI-H295R cells at 0.1 uM measured after 24 hrs relative to control; assay type: ADME, cell-based; details: read-out: FC
Procedure, shortened: (§1)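 H295R cells were incubated for 24 h with test agent at 10 μM or angiotensin-II at 0.1 μM. CYP11B1 and CYP11B2 mRNA levels were measured and expressed as fold of control.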

[2] = system: CYP11B2; assay: Upregulation of CYP11B2 gene expression in human NCI-H295R cells at 0.1 uM measured after 24 hrs relative to control; assay type: ADME, cell-based; details: read-out: FC; procedure, shortened: as §1
[3] = Stability in human liver microsomes assessed as parent compound remaining at 50 uM preincubated for 5 to 7 mins followed by NADPH addition and measured 10 mins post-dose by LC-MS/MS; assay type: ADME, Microsome; details: read-out: Stability
[4] = Clearance in Sprague-Dawley rat at 1 mg/kg, iv or 10 mg/kg, po administered via gavage measured upto 24 hrs by LC-MS/MS; assay type: ADME, organism-based; details: in vivo
Procedure, shortened: (§2)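 Single IV and oral doses: rat 1 mg/kg IV and 10 mg/kg PO; mouse 5 mg/kg IV and 10 mg/kg PO; monkey 1 mg/kg IV and 5 mg/kg PO. IV vehicle was 10% Cremophor/10% EtOH/80% H2O for rodents and 70% PEG-400/10% EtOH/20% H2O for monkey. Oral vehicle was 15% Miglyol 812/30% Capmul MCM/15% Triacetin/40% Cremophor RH40, or the Cremophor vehicle for rat. Vss, Cl, t1/2 and %F were derived.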

[5] = target: T1, Cholesteryl ester transfer protein (Homo sapiens) (UniProt P11597); assay: Potency index, ratio of torcetrapib IC50 to test compound IC50 for inhibition of CETP in human whole plasma; assay type: cell-free
T1 sequence (whole entry): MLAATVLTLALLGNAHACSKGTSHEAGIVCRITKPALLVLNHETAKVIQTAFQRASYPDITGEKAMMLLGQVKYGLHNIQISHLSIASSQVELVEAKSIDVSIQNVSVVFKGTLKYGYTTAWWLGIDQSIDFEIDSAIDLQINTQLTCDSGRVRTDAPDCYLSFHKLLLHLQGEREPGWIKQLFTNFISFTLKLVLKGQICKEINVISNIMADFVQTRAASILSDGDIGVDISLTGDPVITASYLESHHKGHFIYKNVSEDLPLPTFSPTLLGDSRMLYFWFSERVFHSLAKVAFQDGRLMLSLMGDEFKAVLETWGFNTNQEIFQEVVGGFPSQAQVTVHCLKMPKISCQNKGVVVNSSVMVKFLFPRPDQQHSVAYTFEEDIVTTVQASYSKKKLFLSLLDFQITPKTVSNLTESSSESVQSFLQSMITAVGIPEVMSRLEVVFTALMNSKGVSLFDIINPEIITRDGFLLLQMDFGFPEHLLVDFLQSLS

[6] = Oral bioavailability in Sprague-Dawley rat at 10 mg/kg administered via gavage measured upto 24 hrs by LC-MS/MS; assay type: ADME, organism-based; details: in vivo; procedure, shortened: as §2
[7] = Volume of distribution at steady state in Sprague-Dawley rat at 1 mg/kg, iv or 10 mg/kg, po administered via gavage measured upto 24 hrs by LC-MS/MS; assay type: ADME, organism-based; details: in vivo, read-out: Vdss; procedure, shortened: as §2
[8] = system: Mus musculus; assay: In vivo inhibition of CETP in hCETP/apoB-100 dual transgenic mouse assessed as reduction in [3H]-CE transfer at 1 mg/kg, po administered via gavage measured after 2 to 8 hrs by radioactivity based assay; assay type: functional, organism-based
[9] = Stability in mouse liver microsomes assessed as parent compound remaining at 50 uM preincubated for 5 to 7 mins followed by NADPH addition and measured 10 mins post-dose by LC-MS/MS; assay type: ADME, Microsome; details: read-out: Stability
[10] = target: Voltage-gated inwardly rectifying potassium channel KCNH2 (Homo sapiens, UniProt Q12809); assay: Inhibition of human ERG expressed in HEK293 cells by flux assay
Sequence of Voltage-gated inwardly rectifying potassium channel KCNH2 (Q12809 whole entry): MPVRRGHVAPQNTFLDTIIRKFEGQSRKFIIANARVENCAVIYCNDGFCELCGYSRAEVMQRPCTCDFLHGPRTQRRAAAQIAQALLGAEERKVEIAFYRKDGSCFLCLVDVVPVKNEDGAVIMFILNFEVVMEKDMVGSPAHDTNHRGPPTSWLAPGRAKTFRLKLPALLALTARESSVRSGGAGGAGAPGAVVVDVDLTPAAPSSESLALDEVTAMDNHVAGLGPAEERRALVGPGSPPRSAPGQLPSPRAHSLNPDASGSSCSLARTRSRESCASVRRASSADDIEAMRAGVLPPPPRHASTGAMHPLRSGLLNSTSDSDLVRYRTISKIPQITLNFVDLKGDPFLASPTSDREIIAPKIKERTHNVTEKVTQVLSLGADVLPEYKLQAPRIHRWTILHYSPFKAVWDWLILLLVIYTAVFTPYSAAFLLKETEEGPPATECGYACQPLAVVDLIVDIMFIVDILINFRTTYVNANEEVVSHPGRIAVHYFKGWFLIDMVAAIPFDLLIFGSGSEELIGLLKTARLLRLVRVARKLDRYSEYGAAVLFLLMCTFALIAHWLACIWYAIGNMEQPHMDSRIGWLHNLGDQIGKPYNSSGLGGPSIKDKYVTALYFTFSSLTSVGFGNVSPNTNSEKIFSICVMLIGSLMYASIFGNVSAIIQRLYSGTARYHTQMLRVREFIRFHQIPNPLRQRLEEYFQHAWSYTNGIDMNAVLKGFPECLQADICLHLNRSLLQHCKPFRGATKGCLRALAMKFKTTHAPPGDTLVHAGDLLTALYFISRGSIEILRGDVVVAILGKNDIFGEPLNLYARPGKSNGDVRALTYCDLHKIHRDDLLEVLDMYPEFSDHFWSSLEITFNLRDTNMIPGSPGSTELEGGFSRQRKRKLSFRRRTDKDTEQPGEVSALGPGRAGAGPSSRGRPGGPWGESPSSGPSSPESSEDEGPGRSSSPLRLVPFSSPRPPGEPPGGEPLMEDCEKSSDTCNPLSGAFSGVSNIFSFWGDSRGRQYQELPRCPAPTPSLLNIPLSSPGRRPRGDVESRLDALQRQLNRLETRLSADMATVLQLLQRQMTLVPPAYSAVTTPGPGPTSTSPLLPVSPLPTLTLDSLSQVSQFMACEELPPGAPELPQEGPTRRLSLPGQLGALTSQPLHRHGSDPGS

[11] = target: T2, Cholesteryl ester transfer protein (Homo sapiens, UniProt P11597); assay: Inhibition of human recombinant CETP assessed as reduction in [3H]CE/HDL transfer incubated for 4 hrs by scintillation proximity assay
T2 sequence (P11597 whole entry): T1 sequence (whole entry)
Procedure, shortened: (§3)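 CETP activity was measured by scintillation proximity assay and by human whole plasma assay. Each was run in duplicate at six concentrations, and the mean values were used to calculate IC50.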

[12] = target: T2, Cholesteryl ester transfer protein; assay: Inhibition of CETP in human whole plasma assessed as reduction in [3H]-CE/HDL transfer incubated for 2.5 hrs by topcount scintillation counting assay; assay type: cell-free; procedure, shortened: as §3
[13] = Half life in Sprague-Dawley rat at 1 mg/kg, iv or 10 mg/kg, po administered via gavage measured upto 24 hrs by LC-MS/MS; assay type: ADME, organism-based; details: in vivo; procedure, shortened: as §2
[14] = Cardiac toxicity in telemetered rat assessed as change in systolic blood pressure at 2.5 mg/kg administered as iv infusion for 5 mins followed by 7.5 mg/kg, iv infusion for 55 mins; assay type: organism-based; details: in vivo
Procedure, shortened: (§4)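 Rats were telemetered and given a total of 10 mg/kg IV: 2.5 mg/kg infused over 5 min, then 7.5 mg/kg infused over 55 min (n = 7). Mean, systolic and diastolic BP, heart rate and locomotor activity were monitored, and the observed Cmax was recorded.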

[15] = system: Hamster; assay: In vivo inhibition of CETP in hamster assessed as increase in HDL cholesterol at 10 mg/kg, po qd administered for 7 days measured 6 hrs post-dose on every other day by FPLC analysis relative to control; assay type: functional; details: Cricetinae
Procedure, shortened: (§5)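 Hamsters received 10 mg/kg. Plasma cholesterol profiles were resolved by FPLC to give HDL cholesterol change, and plasma exposure was measured.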

[16] = system: Mus musculus; assay: In vivo inhibition of CETP in hCETP/apoB-100 dual transgenic mouse assessed as reduction in [3H]-CE transfer at 0.5 mg/kg, po administered via gavage measured after 2 to 8 hrs by radioactivity based assay; assay type: functional, organism-based
[17] = Oral bioavailability in Balb/c mouse at 10 mg/kg measured upto 24 hrs by LC-MS/MS; assay type: ADME, organism-based; details: in vivo; procedure, shortened: as §2
[18] = Volume of distribution at steady state in cynomolgus monkey at 1 mg/kg, iv or 5 mg/kg, po administered via gavage measured upto 24 hrs by LC-MS/MS; assay type: ADME, organism-based, Macaca fascicularis; details: in vivo, read-out: Vdss; procedure, shortened: as §2
[19] = Half life in Balb/c mouse at 5 mg/kg, iv or 10 mg/kg, po administered via gavage measured upto 24 hrs by LC-MS/MS; assay type: ADME, organism-based; details: in vivo; procedure, shortened: as §2
[20] = Toxicity in telemetered rat assessed as effect on locomotor activity at 2.5 mg/kg administered as iv infusion for 5 mins followed by 7.5 mg/kg, iv infusion for 55 mins; assay type: organism-based; details: in vivo; procedure, shortened: as §4
[21] = Cardiac toxicity in telemetered rat assessed as change in heart rate at 2.5 mg/kg administered as iv infusion for 5 mins followed by 7.5 mg/kg, iv infusion for 55 mins; assay type: organism-based; details: in vivo; procedure, shortened: as §4
[22] = Plasma concentration in hamster at 10 mg/kg, po qd administered for 7 days; assay type: ADME, organism-based; details: cricetinae; procedure, shortened: as §5
[23] = Half life in cynomolgus monkey at 1 mg/kg, iv or 5 mg/kg, po administered via gavage measured upto 24 hrs by LC-MS/MS; assay type: ADME, organism-based, Macaca fascicularis; details: in vivo; procedure, shortened: as §2
[24] = system: CYP11B1; assay: Effect on CYP11B1 gene expression in human NCI-H295R cells at 10 uM measured after 24 hrs relative to control; assay type: ADME, cell-based; details: read-out: FC; procedure, shortened: as §1
[25] = Volume of distribution at steady state in Balb/c mouse at 5 mg/kg, iv or 10 mg/kg, po administered via gavage measured upto 24 hrs by LC-MS/MS; assay type: ADME, organism-based; details: in vivo, read-out: Vdss; procedure, shortened: as §2
[26] = system: CYP11B2; assay: Effect on CYP11B2 gene expression in human NCI-H295R cells at 10 uM measured after 24 hrs relative to control; assay type: ADME, cell-based; details: read-out: FC; procedure, shortened: as §1
[27] = Clearance in cynomolgus monkey at 1 mg/kg, iv or 5 mg/kg, po administered via gavage measured upto 24 hrs by LC-MS/MS; assay type: ADME, organism-based, Macaca fascicularis; details: in vivo; procedure, shortened: as §2
[28] = Oral bioavailability in cynomolgus monkey at 5 mg/kg administered via gavage measured upto 24 hrs by LC-MS/MS; assay type: ADME, organism-based, Macaca fascicularis; details: in vivo; procedure, shortened: as §2
[29] = Cmax in telemetered rat at 2.5 mg/kg administered as iv infusion for 5 mins followed by 7.5 mg/kg, iv infusion for 55 mins; assay type: ADME, organism-based; design: dose 2.5 mg/kg, route intravenous; details: in vivo; procedure, shortened: as §4
[30] = Clearance in Balb/c mouse at 5 mg/kg, iv or 10 mg/kg, po administered via gavage measured upto 24 hrs by LC-MS/MS; assay type: ADME, organism-based; details: in vivo; procedure, shortened: as §2
[31] = Cardiac toxicity in telemetered rat assessed as change in diastolic blood pressure at 2.5 mg/kg administered as iv infusion for 5 mins followed by 7.5 mg/kg, iv infusion for 55 mins; assay type: organism-based; details: in vivo; procedure, shortened: as §4
[32] = system: Mus musculus; assay: In vivo inhibition of CETP in hCETP/apoB-100 dual transgenic mouse assessed as reduction in [3H]-CE transfer at 10 mg/kg, po administered via gavage measured after 2 to 8 hrs by radioactivity based assay; assay type: functional, organism-based

Structure (SMILES): CC[C@H](C)[C@H](NC(=O)[C@H](Cc1ccc(O)cc1)NC(=O)[C@@H](NC(=O)[C@H](CCCNC(=N)N)NC(=O)[C@@H](N)CC(=O)O)C(C)C)C(=O)N[C@@H](Cc1cnc[nH]1)C(=O)N1CCC[C@H]1C(=O)N[C@@H](Cc1ccccc1)C(=O)O [ANGIOTENSIN II]
- fold induction at 24 h, 0.1 µM [1]: 4
- fold induction at 24 h, 0.1 µM [2]: 4

Structure (SMILES): CC(C)Oc1cc([C@@](Cc2ccccc2)(NC(=O)C(N)C(O)(C(F)(F)F)C(F)(F)F)c2cc(F)cc(OC(F)(F)C(F)F)c2)ccc1F (some centres not stated)
- remaining at 10 min, 50 µM [3]: 95%
- clearance [4]: 5.4 mL/min/kg
- Ratio IC50 [5]: 2
- bioavailability [6]: 12%
- Vd [7]: 0.5 L/kg
- inhibition [8]: Active
- remaining at 10 min, 50 µM [9]: 90%
- pIC50 [10]: 4.36
- pIC50 [11]: 8.52
- pIC50 [12]: 7.25
- half-life [13]: 1.9 h

Structure (SMILES): NC(C(=O)N[C@@](Cc1ccccc1)(c1cc(F)cc(OC(F)(F)C(F)F)c1)c1ccc(F)c(OC2CC2)c1)C(O)(C(F)(F)F)C(F)(F)F (some centres not stated)
- remaining at 10 min, 50 µM [3]: 100%
- Activity [14]: Non-Toxic
- clearance [4]: 2.9 mL/min/kg
- inhibition in vivo at 10 mg/kg [15]: 32%
- inhibition [16]: Active
- Ratio IC50 [5]: 2
- bioavailability [17]: 18%
- Vd [18]: 3.7 L/kg
- bioavailability [6]: 39%
- half-life [19]: 5 h
- Activity [20]: Non-Toxic
- Activity [21]: Non-Toxic
- concentration at 168 h [22]: 0.9 µM
- Vd [7]: 1.5 L/kg
- half-life [23]: 69 h
- fold induction at 24 h, 10 µM [24]: 1.3
- Vd [25]: 0.4 L/kg
- fold induction at 24 h, 10 µM [26]: 0.9 to 2.1
- remaining at 10 min, 50 µM [9]: 100%
- pIC50 [10]: < 4.10
- clearance [27]: 0.7 mL/min/kg
- pIC50 [11]: 8.70
- bioavailability [28]: 27%
- Cmax [29]: 23.5 µM
- pIC50 [12]: 7.21
- half-life [13]: 25 h
- clearance [30]: 1.9 mL/min/kg
- Activity [31]: Non-Toxic

Structure (SMILES): CCOC(=O)N1c2ccc(C(F)(F)F)cc2[C@@H](N(Cc2cc(C(F)(F)F)cc(C(F)(F)F)c2)C(=O)OC)C[C@H]1CC
- inhibition [32]: Active
